Reference: ChEMBL document CHEMBL4229372, “Synthesis and anti-mitotic activity of 2,4- or 2,6-disubstituted- and 2,4,6-trisubstituted-2H-pyrazolo[4,3-c]pyridines” (2018)
Activity calls are given as the source filed them. The calls are words filed in the database; no cut-off is given here.

Legend:
K562 [1] = experiment: Cell cycle arrest in human K562 cells assessed as accumulation at G1 phase at 10 uM after 24 hrs by propidium iodide staining-based flow cytometric analysis (reference value: 34.6%); type: functional
K562 [2] = experiment: Induction of apoptosis in human K562 cells assessed as increase in phosphorylated Bcl2 level at 1.25 to 20 uM after 24 hrs by immunoblotting; type: functional, cell-based
Procedure, shortened: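 Cells treated 24 h with a range of doses, with 1 μM doxorubicin as control. Cells were harvested into Laemmli buffer, run on SDS-PAGE and blotted to nitrocellulose. Membranes were probed overnight with primary antibodies (PARP, Ser139-phospho-H2AX, Bcl-2, β-actin loading control), then peroxidase secondaries, with ECL detection on a CCD imager.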

[3] = target: T1, Dual specificity protein kinase TTK (Homo sapiens) (UniProt P33981); experiment: Inhibition of TTK (unknown origin)
T1 sequence (whole entry): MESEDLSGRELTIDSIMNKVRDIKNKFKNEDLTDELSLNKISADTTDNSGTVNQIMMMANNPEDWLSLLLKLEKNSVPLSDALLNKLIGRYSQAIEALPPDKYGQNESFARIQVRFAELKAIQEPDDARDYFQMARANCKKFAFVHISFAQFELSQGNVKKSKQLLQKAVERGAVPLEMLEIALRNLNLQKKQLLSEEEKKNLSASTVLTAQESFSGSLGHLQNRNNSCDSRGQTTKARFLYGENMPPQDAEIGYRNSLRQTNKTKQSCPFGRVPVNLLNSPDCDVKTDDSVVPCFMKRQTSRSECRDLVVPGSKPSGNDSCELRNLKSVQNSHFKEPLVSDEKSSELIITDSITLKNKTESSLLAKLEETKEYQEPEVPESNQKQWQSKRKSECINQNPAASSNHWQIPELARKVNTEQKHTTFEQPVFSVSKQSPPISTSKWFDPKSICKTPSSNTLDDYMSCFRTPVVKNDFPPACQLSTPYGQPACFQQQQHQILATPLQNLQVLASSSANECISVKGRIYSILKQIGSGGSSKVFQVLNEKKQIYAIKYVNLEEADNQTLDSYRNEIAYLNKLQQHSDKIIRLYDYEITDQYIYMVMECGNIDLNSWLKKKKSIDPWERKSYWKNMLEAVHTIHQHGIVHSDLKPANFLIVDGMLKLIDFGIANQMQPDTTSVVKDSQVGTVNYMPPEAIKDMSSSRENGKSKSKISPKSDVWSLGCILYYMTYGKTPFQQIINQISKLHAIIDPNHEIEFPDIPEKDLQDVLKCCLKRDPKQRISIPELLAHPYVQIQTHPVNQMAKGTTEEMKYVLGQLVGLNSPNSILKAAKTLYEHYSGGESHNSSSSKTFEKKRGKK

K562 [4] = experiment: Induction of apoptosis in human K562 cells assessed as activation of caspase 3/7 using Ac-DEVD-AMC as substrate after 24 hrs by fluorescence assay; type: functional, cell-based
Procedure, shortened: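 K562 cells were cultured overnight and treated with increasing concentrations for 24 h. Lysis buffer (3×; HEPES pH 7.4, NaCl, KCl, MgCl2, EGTA, NP40, CHAPS, sucrose, DTT, PMSF) containing 150 μM Ac-DEVD-AMC was added for 2 h. Fluorescence was read at 346/442 nm and normalized to untreated control.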

[5] = target: T2, Serine/threonine-protein kinase Chk1 (Homo sapiens) (UniProt O14757); experiment: Inhibition of CHK1 (unknown origin)
T2 sequence (whole entry): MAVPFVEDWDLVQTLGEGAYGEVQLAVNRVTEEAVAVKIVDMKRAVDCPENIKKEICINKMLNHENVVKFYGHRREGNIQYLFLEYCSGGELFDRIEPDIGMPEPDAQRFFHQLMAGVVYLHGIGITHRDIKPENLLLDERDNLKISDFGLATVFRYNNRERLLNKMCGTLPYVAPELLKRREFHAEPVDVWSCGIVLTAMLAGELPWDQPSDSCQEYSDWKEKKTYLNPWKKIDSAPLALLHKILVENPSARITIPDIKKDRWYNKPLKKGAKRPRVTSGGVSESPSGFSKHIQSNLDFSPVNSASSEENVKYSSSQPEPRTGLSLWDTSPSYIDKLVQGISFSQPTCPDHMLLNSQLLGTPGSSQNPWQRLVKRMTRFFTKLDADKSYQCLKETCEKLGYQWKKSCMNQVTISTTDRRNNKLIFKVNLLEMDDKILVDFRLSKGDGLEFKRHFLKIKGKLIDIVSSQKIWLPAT

[6] = target: T3, Serine/threonine-protein kinase Nek2 (Homo sapiens) (UniProt P51955); experiment: Inhibition of NEK2 (unknown origin)
T3 sequence (whole entry): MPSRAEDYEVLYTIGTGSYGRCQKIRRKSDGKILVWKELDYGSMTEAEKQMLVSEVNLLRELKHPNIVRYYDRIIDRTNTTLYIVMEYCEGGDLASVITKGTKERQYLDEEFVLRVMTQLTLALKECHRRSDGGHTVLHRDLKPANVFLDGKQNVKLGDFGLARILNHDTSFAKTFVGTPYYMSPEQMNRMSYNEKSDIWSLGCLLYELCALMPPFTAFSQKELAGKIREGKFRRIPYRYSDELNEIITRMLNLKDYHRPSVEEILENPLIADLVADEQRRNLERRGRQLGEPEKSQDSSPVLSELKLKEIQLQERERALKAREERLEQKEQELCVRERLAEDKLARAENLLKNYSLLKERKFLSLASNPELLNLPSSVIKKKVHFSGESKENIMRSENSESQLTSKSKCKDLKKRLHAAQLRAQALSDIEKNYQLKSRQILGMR

K562 [7] = experiment: Growth inhibition of human K562 cells after 72 hrs by Calcein AM dye based fluorescence assay; type: functional; details: K562, 72 h
Procedure, shortened: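 Cells in DMEM with 10% FBS at 37 °C, 5% CO2, treated in triplicate with six doses for 72 h. Calcein AM was added for 1 h and live-cell fluorescence read at 485/538 nm. GI50 was taken from dose-response curves.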

inhibition [3]: inactive
inhibition [5]: inactive
inhibition [6]: inactive
GI50 (K562 [7]): 2.1 µM
Structure (SMILES): CCCCCc1cc2nn(-c3ccccc3)cc2cn1
Activity (K562 [1]): 14.8%
Activity (K562 [2]): Active
Activity (K562 [4]): Dose-dependent effect
